# Assay results published in ChEMBL document CHEMBL2331093, “Synthesis and biological evaluation of novel propargyl amines as potential fluorine-18 labeled radioligands for detection of MAO-B activity” (Bioorg Med Chem, 2013).
# Columns and labels:
# [1] = Drug uptake in human putamen at 4 MBq/200 ml after 90 mins by in vitro autoradiography in presence of MAO-A ligand pirlindole; assay type: ADME, tissue-based; conditions: 1.5 h
# Method in brief: (§1)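 In vitro autoradiography with the fluorine-18 labeled radioligand on human postmortem brain tissue sections.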
# Plasma [2] = experiment: Metabolic stability in cynomolgus monkey plasma assessed as metabolite M4 retention time at 168 MBq, iv by HPLC analysis; assay type: ADME, organism-based, Macaca fascicularis; conditions: in vivo
# [3] = Drug uptake in human thalamus at 4 MBq/200 ml after 90 mins by in vitro autoradiography; assay type: ADME, tissue-based; conditions: 1.5 h; method in brief: as §1
# [4] = Drug uptake in human hippocampus at 4 MBq/200 ml after 90 mins by in vitro autoradiography; assay type: ADME, tissue-based; conditions: 1.5 h; method in brief: as §1
# [5] = Drug uptake in human thalamus at 4 MBq/200 ml after 90 mins by in vitro autoradiography in presence of MAO-B inhibitor L-deprenyl; assay type: ADME, tissue-based; conditions: 1.5 h; method in brief: as §1
# [6] = Drug uptake in human hippocampus at 4 MBq/200 ml after 90 mins by in vitro autoradiography in presence of MAO-A ligand pirlindole; assay type: ADME, tissue-based; conditions: 1.5 h; method in brief: as §1
# [7] = Drug uptake in human caudate nucleus at 4 MBq/200 ml after 90 mins by in vitro autoradiography; assay type: ADME, tissue-based; conditions: 1.5 h; method in brief: as §1
# [8] = Metabolic stability in cynomolgus monkey plasma assessed as parent compound at 168 MBq, iv after 120 mins by HPLC analysis; assay type: ADME, organism-based, Macaca fascicularis; conditions: read-out: Stability
# [9] = Drug uptake in cynomolgus monkey cortex at 168 MBq, iv by PET imaging; assay type: ADME, organism-based, Macaca fascicularis; conditions: in vivo
# Method in brief: (§2)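 PET brain imaging in a cynomolgus monkey after injection of the fluorine-18 labeled radioligand; regional radioactivity uptake expressed as %SUV over time post injection.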
# [10] = Drug uptake in cynomolgus monkey cerebellum at 168 MBq, iv by PET imaging; assay type: ADME, organism-based, Macaca fascicularis; conditions: in vivo; method in brief: as §2
# Brain = experiment: Drug uptake in cynomolgus monkey brain at 168 MBq, iv by PET imaging; assay type: ADME, organism-based, Macaca fascicularis; conditions: in vivo; method in brief: as §2
# [11] = Drug uptake in human caudate nucleus at 4 MBq/200 ml after 90 mins by in vitro autoradiography in presence of MAO-B inhibitor L-deprenyl; assay type: ADME, tissue-based; conditions: 1.5 h; method in brief: as §1
# [12] = Drug uptake in human caudate nucleus at 4 MBq/200 ml after 90 mins by in vitro autoradiography in presence of MAO-A ligand pirlindole; assay type: ADME, tissue-based; conditions: 1.5 h; method in brief: as §1
# Plasma [13] = experiment: Metabolic stability in cynomolgus monkey plasma assessed as metabolite M1 retention time at 168 MBq, iv by HPLC analysis; assay type: ADME, organism-based, Macaca fascicularis; conditions: in vivo
# [14] = Drug uptake in human hippocampus at 4 MBq/200 ml after 90 mins by in vitro autoradiography in presence of MAO-B inhibitor rasagiline; assay type: ADME, tissue-based; conditions: 1.5 h; method in brief: as §1
# [15] = Drug uptake in human putamen at 4 MBq/200 ml after 90 mins by in vitro autoradiography in presence of MAO-B inhibitor rasagiline; assay type: ADME, tissue-based; conditions: 1.5 h; method in brief: as §1
# [16] = Drug uptake in human putamen at 4 MBq/200 ml after 90 mins by in vitro autoradiography; assay type: ADME, tissue-based; conditions: 1.5 h; method in brief: as §1
# [17] = Drug uptake in human thalamus at 4 MBq/200 ml after 90 mins by in vitro autoradiography in presence of MAO-A ligand pirlindole; assay type: ADME, tissue-based; conditions: 1.5 h; method in brief: as §1
# [18] = Drug uptake in cynomolgus monkey striatum at 168 MBq, iv by PET imaging; assay type: ADME, organism-based, Macaca fascicularis; conditions: in vivo; method in brief: as §2
# [19] = Metabolic stability in cynomolgus monkey plasma assessed as parent compound at 168 MBq, iv after 45 mins by HPLC analysis; assay type: ADME, organism-based, Macaca fascicularis; conditions: read-out: Stability
# Thalamus = experiment: Drug uptake in cynomolgus monkey thalamus at 168 MBq, iv by PET imaging; assay type: ADME, organism-based, Macaca fascicularis; conditions: in vivo; method in brief: as §2
# Plasma [20] = experiment: Metabolic stability in cynomolgus monkey plasma assessed as metabolite M2 retention time at 168 MBq, iv by HPLC analysis; assay type: ADME, organism-based, Macaca fascicularis; conditions: in vivo
# [21] = Drug uptake in human thalamus at 4 MBq/200 ml after 90 mins by in vitro autoradiography in presence of MAO-B inhibitor rasagiline; assay type: ADME, tissue-based; conditions: 1.5 h; method in brief: as §1
# [22] = Drug uptake in human putamen at 4 MBq/200 ml after 90 mins by in vitro autoradiography in presence of MAO-B inhibitor L-deprenyl; assay type: ADME, tissue-based; conditions: 1.5 h; method in brief: as §1
# [23] = Drug uptake in human caudate nucleus at 4 MBq/200 ml after 90 mins by in vitro autoradiography in presence of MAO-B inhibitor rasagiline; assay type: ADME, tissue-based; conditions: 1.5 h; method in brief: as §1
# Plasma [24] = experiment: Metabolic stability in cynomolgus monkey plasma assessed as metabolite M3 retention time at 168 MBq, iv by HPLC analysis; assay type: ADME, organism-based, Macaca fascicularis; conditions: in vivo
# Plasma [25] = experiment: Metabolic stability in cynomolgus monkey plasma assessed as metabolite M5 retention time at 168 MBq, iv by HPLC analysis; assay type: ADME, organism-based, Macaca fascicularis; conditions: in vivo
# [26] = Drug uptake in human hippocampus at 4 MBq/200 ml after 90 mins by in vitro autoradiography in presence of MAO-B inhibitor L-deprenyl; assay type: ADME, tissue-based; conditions: 1.5 h; method in brief: as §1
# [27] = Drug uptake in human basal ganglia at 4 MBq/200 ml after 90 mins by in vitro autoradiography in presence of MAO-A ligand pirlindole; assay type: ADME; conditions: 1.5 h; method in brief: as §1
# [28] = Drug uptake in human basal ganglia at 4 MBq/200 ml after 90 mins by in vitro autoradiography in presence of MAO-B inhibitor rasagiline; assay type: ADME; conditions: 1.5 h; method in brief: as §1
# Cortex [29] = experiment: Drug uptake in human cortex at 4 MBq/200 ml after 90 mins by in vitro autoradiography in presence of MAO-B inhibitor rasagiline; assay type: ADME, tissue-based; conditions: 1.5 h; method in brief: as §1
# Cortex [30] = experiment: Drug uptake in human cortex at 4 MBq/200 ml after 90 mins by in vitro autoradiography in presence of MAO-B inhibitor L-deprenyl; assay type: ADME, tissue-based; conditions: 1.5 h; method in brief: as §1
# Cortex [31] = experiment: Drug uptake in human cortex at 4 MBq/200 ml after 90 mins by in vitro autoradiography; assay type: ADME, tissue-based; conditions: 1.5 h; method in brief: as §1
# [32] = Drug uptake in human basal ganglia at 4 MBq/200 ml after 90 mins by in vitro autoradiography in presence of MAO-B inhibitor L-deprenyl; assay type: ADME; conditions: 1.5 h; method in brief: as §1
# [33] = Drug uptake in human basal ganglia at 4 MBq/200 ml after 90 mins by in vitro autoradiography; assay type: ADME; conditions: 1.5 h; method in brief: as §1
# Cortex [34] = experiment: Drug uptake in human cortex at 4 MBq/200 ml after 90 mins by in vitro autoradiography in presence of MAO-A ligand pirlindole; assay type: ADME, tissue-based; conditions: 1.5 h; method in brief: as §1
# [35] = Stability of the compound in PBS buffer at pH 7.4 up to 150 mins; assay type: physicochemical; conditions: pH 7.4, 2.5 h
# [36] = target: T1, Amine oxidase [flavin-containing] A (Homo sapiens, UniProt P21397); experiment: Inhibition of recombinant human MAO-A assessed as inhibition of kynuramine oxidation by spectrophotometry
# T1 sequence (P21397 whole entry): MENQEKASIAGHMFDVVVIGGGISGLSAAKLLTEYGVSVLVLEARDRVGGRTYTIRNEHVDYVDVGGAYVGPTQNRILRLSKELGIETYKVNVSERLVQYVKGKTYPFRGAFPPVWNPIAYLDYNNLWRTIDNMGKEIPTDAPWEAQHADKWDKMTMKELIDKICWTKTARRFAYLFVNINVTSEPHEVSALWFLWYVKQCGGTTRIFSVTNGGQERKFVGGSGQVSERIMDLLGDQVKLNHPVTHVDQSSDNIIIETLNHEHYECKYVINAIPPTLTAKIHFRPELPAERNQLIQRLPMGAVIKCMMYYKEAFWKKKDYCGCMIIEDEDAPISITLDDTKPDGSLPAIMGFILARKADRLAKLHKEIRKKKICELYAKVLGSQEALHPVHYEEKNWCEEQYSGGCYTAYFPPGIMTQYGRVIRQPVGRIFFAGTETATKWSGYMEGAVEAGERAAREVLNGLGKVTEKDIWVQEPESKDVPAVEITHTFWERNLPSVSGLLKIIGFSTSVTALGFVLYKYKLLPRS
# [37] = target: T2, Amine oxidase [flavin-containing] B (Homo sapiens, UniProt P27338); experiment: Inhibition of recombinant human MAO-B assessed as inhibition of kynuramine oxidation by spectrophotometry
# T2 sequence (P27338 whole entry): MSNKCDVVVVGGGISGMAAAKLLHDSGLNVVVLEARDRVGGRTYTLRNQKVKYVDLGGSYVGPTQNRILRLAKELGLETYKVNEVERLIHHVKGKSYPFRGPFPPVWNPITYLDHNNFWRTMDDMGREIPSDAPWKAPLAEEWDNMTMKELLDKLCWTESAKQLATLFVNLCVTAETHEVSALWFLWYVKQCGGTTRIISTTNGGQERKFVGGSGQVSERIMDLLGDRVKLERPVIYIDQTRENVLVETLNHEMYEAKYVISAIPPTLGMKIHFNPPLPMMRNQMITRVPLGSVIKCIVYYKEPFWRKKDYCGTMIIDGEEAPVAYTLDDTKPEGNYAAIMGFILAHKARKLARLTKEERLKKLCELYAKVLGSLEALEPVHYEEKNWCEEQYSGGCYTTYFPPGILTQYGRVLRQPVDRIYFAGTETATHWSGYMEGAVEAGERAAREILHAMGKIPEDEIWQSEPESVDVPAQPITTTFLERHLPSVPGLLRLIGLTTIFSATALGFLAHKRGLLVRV
smiles,measurement,setting,value
C#CCN(C)[C@H](C[18F])CC(C)C,Drug uptake,[1],Active
same,Retention_time,Plasma [2],4.2 min
same,Drug uptake,[3],Active
same,Drug uptake,[4],Active
same,Drug uptake,[5],Not Active
same,Drug uptake,[6],Active
same,Drug uptake,[7],Active
same,remaining at 2 h,[8],12%
same,Drug uptake,[9],Not Active
same,Drug uptake,[10],Not Active
same,SUV,Brain,250%
same,Drug uptake,[11],Not Active
same,Drug uptake,[12],Active
same,Retention_time,Plasma [13],2 min
same,Drug uptake,[14],Not Active
same,Drug uptake,[15],Not Active
same,Drug uptake,[16],Active
same,Drug uptake,[17],Active
same,Drug uptake,[18],Active
same,remaining at 0.75 h,[19],20%
same,Drug uptake,Thalamus,Active
same,Retention_time,Plasma [20],3.4 min
same,Drug uptake,[21],Not Active
same,Drug uptake,[22],Not Active
same,Drug uptake,[23],Not Active
same,Retention_time,Plasma [24],3.7 min
same,Retention_time,Plasma [25],6.2 min
same,Drug uptake,[26],Not Active
C#CCN(C)[C@H](C[18F])Cc1ccco1,Drug uptake,[27],Active
same,Drug uptake,[3],Active
same,Drug uptake,[4],Active
same,Drug uptake,[28],Not Active
same,Drug uptake,[5],Not Active
same,Drug uptake,Cortex [29],Not Active
same,Drug uptake,[6],Active
same,Drug uptake,Cortex [30],Not Active
same,Drug uptake,[14],Not Active
same,Drug uptake,Cortex [31],Active
same,Drug uptake,[17],Active
same,Drug uptake,[21],Not Active
same,Drug uptake,[32],Not Active
same,Drug uptake,[33],Active
same,Drug uptake,Cortex [34],Active
same,Drug uptake,[26],Not Active
C#CCN(C)[C@H](C[19F])Cc1ccco1,Stability,[35],Stable
C#CCN(C)[C@H](C[19F])CC(C)C,Stability,[35],Stable
C#CCN(C)[C@H](CF)CC(C)C,IC50,[36],> 2000 nM
same,IC50,[37],132 nM
C#CCN(C)[C@H](CF)CC(=C)C,IC50,[36],> 2000 nM
same,IC50,[37],664 nM
C#CCN(C)[C@H](CF)Cc1ccco1,IC50,[36],> 2000 nM
same,IC50,[37],208 nM
